Results from ChEMBL document CHEMBL1221342, “Synthesis and in vitro antitumor activity of new 4,5-dihydropyrazole derivatives” (Bioorg Med Chem, 2010).

Key:
Format in all cases: functional
CCRF-CEM = experiment: Growth inhibition of human CCRF-CEM cells after 48 hrs by SRB assay
Procedure, shortened: (§1)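 NCI 60-cell-line screen. Cells grown in RPMI1640 with 5% fetal calf serum and 2 mM L-glutamine, with inoculum density set by cell line. Preincubated 24 h, then given compound in DMSO at 10^-4 to 10^-8 M (five 10-fold steps) for 48 h continuous exposure. Growth measured by SRB protein assay. GI50, TGI and LC50 reported as –log molar.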

K562 = experiment: Growth inhibition of human K562 cells after 48 hrs by SRB assay; conditions: K562, 48 h; procedure, shortened: as §1
MOLT-4 = experiment: Growth inhibition of human MOLT4 cells after 48 hrs by SRB assay; conditions: MOLT-4, 48 h; procedure, shortened: as §1
[1] = Growth inhibition of human […] cells after 48 hrs by SRB assay; procedure, shortened: as §1
SR = experiment: Growth inhibition of human SR cells after 48 hrs by SRB assay; procedure, shortened: as §1
HOP-62 = experiment: Growth inhibition of human HOP62 cells after 48 hrs by SRB assay; conditions: HOP-62, 48 h; procedure, shortened: as §1
NCI-H322M = experiment: Growth inhibition of human NCI-H322M cells after 48 hrs by SRB assay; procedure, shortened: as §1
NCI-H522 = experiment: Growth inhibition of human NCI-H522 cells after 48 hrs by SRB assay; conditions: NCI-H522, 48 h; procedure, shortened: as §1
COLO 205 = experiment: Growth inhibition of human COLO205 cells after 48 hrs by SRB assay; conditions: COLO 205, 48 h; procedure, shortened: as §1
HCT-116 = experiment: Growth inhibition of human HCT116 cells after 48 hrs by SRB assay; conditions: HCT-116, 48 h; procedure, shortened: as §1
HCT-15 = experiment: Growth inhibition of human HCT15 cells after 48 hrs by SRB assay; conditions: HCT-15, 48 h; procedure, shortened: as §1
HT-29 = experiment: Growth inhibition of human HT-29 cells after 48 hrs by SRB assay; conditions: HT-29, 48 h; procedure, shortened: as §1
SW-620 = experiment: Growth inhibition of human SW620 cells after 48 hrs by SRB assay; conditions: SW-620, 48 h; procedure, shortened: as §1
SF-268 = experiment: Growth inhibition of human SF268 cells after 48 hrs by SRB assay; conditions: SF-268, 48 h; procedure, shortened: as §1
SF-295 = experiment: Growth inhibition of human SF295 cells after 48 hrs by SRB assay; conditions: SF-295, 48 h; procedure, shortened: as §1
SF-539 = experiment: Growth inhibition of human SF539 cells after 48 hrs by SRB assay; conditions: SF-539, 48 h; procedure, shortened: as §1
SNB-75 = experiment: Growth inhibition of human SNB75 cells after 48 hrs by SRB assay; conditions: SNB-75, 48 h; procedure, shortened: as §1
U-251 = experiment: Growth inhibition of human U251 cells after 48 hrs by SRB assay; conditions: U-251, 48 h; procedure, shortened: as §1
Malme-3M = experiment: Growth inhibition of human MALME-3M cells after 48 hrs by SRB assay; procedure, shortened: as §1
M14 = experiment: Growth inhibition of human M14 cells after 48 hrs by SRB assay; conditions: M14, 48 h; procedure, shortened: as §1
MDA-MB-435 = experiment: Growth inhibition of human MDA-MB-435 cells after 48 hrs by SRB assay; conditions: MDA-MB-435, 48 h; procedure, shortened: as §1
SK-MEL-28 = experiment: Growth inhibition of human SK-MEL-28 cells after 48 hrs by SRB assay; conditions: SK-MEL-28, 48 h; procedure, shortened: as §1
SK-MEL-5 = experiment: Growth inhibition of human SK-MEL-5 cells after 48 hrs by SRB assay; conditions: SK-MEL-5, 48 h; procedure, shortened: as §1
UACC-62 = experiment: Growth inhibition of human UACC62 cells after 48 hrs by SRB assay; conditions: UACC-62, 48 h; procedure, shortened: as §1
OVCAR-4 = experiment: Growth inhibition of human OVCAR4 cells after 48 hrs by SRB assay; conditions: OVCAR-4, 48 h; procedure, shortened: as §1
OVCAR-8 = experiment: Growth inhibition of human OVCAR8 cells after 48 hrs by SRB assay; conditions: OVCAR-8, 48 h; procedure, shortened: as §1
SK-OV-3 = experiment: Growth inhibition of human SKOV3 cells after 48 hrs by SRB assay; conditions: SK-OV-3, 48 h; procedure, shortened: as §1
CAKI-1 = experiment: Growth inhibition of human Caki1 cells after 48 hrs by SRB assay; conditions: CAKI-1, 48 h; procedure, shortened: as §1
TK-10 = experiment: Growth inhibition of human TK10 cells after 48 hrs by SRB assay; conditions: TK-10, 48 h; procedure, shortened: as §1
UO-31 = experiment: Growth inhibition of human UO31 cells after 48 hrs by SRB assay; conditions: UO-31, 48 h; procedure, shortened: as §1
PC-3 = experiment: Growth inhibition of human PC3 cells after 48 hrs by SRB assay; conditions: PC-3, 48 h; procedure, shortened: as §1
DU-145 = experiment: Growth inhibition of human DU145 cells after 48 hrs by SRB assay; conditions: DU-145, 48 h; procedure, shortened: as §1
MCF7 = experiment: Growth inhibition of human MCF7 cells after 48 hrs by SRB assay; conditions: MCF7, 48 h; procedure, shortened: as §1
BT-549 = experiment: Growth inhibition of human BT549 cells after 48 hrs by SRB assay; conditions: BT-549, 48 h; procedure, shortened: as §1
T47D = experiment: Growth inhibition of human T47D cells after 48 hrs by SRB assay; procedure, shortened: as §1

COc1ccc(C2CC(c3cc(OC)c(OC)c(OC)c3)=NN2)cc1 (centres undefined)
GI50 (CCRF-CEM): 6.31 µM | TGI (CCRF-CEM; read-out: pTGI (converted)): > 100 µM | GI50 (K562): 2.51 µM | TGI (K562; read-out: pTGI (converted)): > 100 µM | GI50 (MOLT-4): 5.01 µM | TGI (MOLT-4; read-out: pTGI (converted)): 25.1 µM | GI50 [1]: 3.16 µM | TGI ([1]; read-out: pTGI (converted)): 20 µM | GI50 (SR): 1 µM | TGI (SR; read-out: pTGI (converted)): 3.98 µM | GI50 (HOP-62): 31.6 µM | TGI (HOP-62; read-out: pTGI (converted)): > 100 µM | GI50 (NCI-H322M): 79.4 µM | TGI (NCI-H322M; read-out: pTGI (converted)): > 100 µM | GI50 (NCI-H522): 3.16 µM | TGI (NCI-H522; read-out: pTGI (converted)): 36.3 µM | GI50 (COLO 205): 3.98 µM | TGI (COLO 205; read-out: pTGI (converted)): 31.6 µM | GI50 (HCT-116): 3.98 µM | TGI (HCT-116; read-out: pTGI (converted)): > 100 µM | GI50 (HCT-15): 3.16 µM | TGI (HCT-15; read-out: pTGI (converted)): > 100 µM | GI50 (HT-29): 3.98 µM | TGI (HT-29; read-out: pTGI (converted)): > 100 µM | GI50 (SW-620): 5.01 µM | TGI (SW-620; read-out: pTGI (converted)): > 100 µM | GI50 (SF-268): 20 µM | TGI (SF-268; read-out: pTGI (converted)): > 100 µM | GI50 (SF-295): 5.01 µM | TGI (SF-295; read-out: pTGI (converted)): > 100 µM | GI50 (SF-539): 6.31 µM | TGI (SF-539; read-out: pTGI (converted)): 39.8 µM | GI50 (SNB-75): 3.98 µM | GI50 (U-251): 3.98 µM | TGI (U-251; read-out: pTGI (converted)): > 100 µM | GI50 (Malme-3M): 25.1 µM | TGI (Malme-3M; read-out: pTGI (converted)): > 100 µM | GI50 (M14): 12.6 µM | TGI (M14; read-out: pTGI (converted)): > 100 µM | GI50 (MDA-MB-435): 3.16 µM | TGI (MDA-MB-435; read-out: pTGI (converted)): 20 µM | GI50 (SK-MEL-28): 39.8 µM | TGI (SK-MEL-28; read-out: pTGI (converted)): > 100 µM | GI50 (SK-MEL-5): 3.98 µM | TGI (SK-MEL-5; read-out: pTGI (converted)): 25.1 µM | GI50 (UACC-62): 7.94 µM | TGI (UACC-62; read-out: pTGI (converted)): > 100 µM | GI50 (OVCAR-4): 12.6 µM | TGI (OVCAR-4; read-out: pTGI (converted)): > 100 µM | GI50 (OVCAR-8): 25.1 µM | TGI (OVCAR-8; read-out: pTGI (converted)): > 100 µM | GI50 (SK-OV-3): 12.6 µM | TGI (SK-OV-3; read-out: pTGI (converted)): > 100 µM | GI50 (CAKI-1): 7.94 µM | TGI (CAKI-1; read-out: pTGI (converted)): 63.1 µM | GI50 (TK-10): 39.8 µM | TGI (TK-10; read-out: pTGI (converted)): > 100 µM | GI50 (UO-31): 5.01 µM | TGI (UO-31; read-out: pTGI (converted)): > 100 µM | GI50 (PC-3): 6.31 µM | TGI (PC-3; read-out: pTGI (converted)): > 100 µM | GI50 (DU-145): 31.6 µM | TGI (DU-145; read-out: pTGI (converted)): > 100 µM | GI50 (MCF7): 2.51 µM | TGI (MCF7; read-out: pTGI (converted)): 25.1 µM | GI50 (BT-549): 7.94 µM | TGI (BT-549; read-out: pTGI (converted)): > 100 µM | GI50 (T47D): 3.98 µM | TGI (T47D; read-out: pTGI (converted)): > 100 µM
